Measured values taken from ChEMBL document CHEMBL1132951, “Resistance-modifying agents. 9. Synthesis and biological properties of benzimidazole inhibitors of the DNA repair enzyme poly(ADP-ribose) polymerase” (J Med Chem, 2000).

Tests used:
[1] = molecular target: T1, Poly [ADP-ribose] polymerase 1 (Homo sapiens, UniProt P09874)
[2] = molecular target: T1, Poly [ADP-ribose] polymerase 1; test: In vitro inhibition against human full length PARP protein; IA means inactive
Procedure, shortened: (§1)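 Baculovirus-expressed, purified human full-length PARP (20 nM) with DNase I-activated calf thymus DNA (10 μg/mL) and NAD+ (500 μM, with [32P]NAD+). Run in 50 mM Tris pH 8.0, 10 mM MgCl2, 1 mM TCEP, 2% DMSO, 25 °C, 5 min (linear to 8 min). Stopped with ice-cold TCA and filtered. Acid-insoluble [32P]ADP-ribose read by phosphorimager. Ki from competitive-inhibition fit; tight-binding equation where needed.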

[3] = molecular target: T1, Poly [ADP-ribose] polymerase 1; test: In vitro inhibition against human full length PARP protein
Procedure, shortened: as §1

A2780 [4] = test: Potentiation of growth inhibition of A2780 cells along with 10 uM NU1085 in experiment 2; assay type: functional, cell-based; details: Homo sapiens
Procedure, shortened: (§2)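 A2780 cells were grown in HEPES-RPMI 1640 + 10% FCS and seeded at 2.0–2.5 × 10^3 per well. After overnight attachment (16–24 h) they were exposed for 72 h to graded temozolomide or topotecan ± 10 μM PARP inhibitor (1% DMSO). Sulforhodamine B read at 570 nm, 5 replicate wells, % of matched control. IC50 by nonlinear regression; potentiation is IC50 alone over IC50 with inhibitor.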

A2780 [5] = test: Potentiation of growth inhibition of A2780 cells along with 10 uM NU1085 in experiment 1; assay type: functional, cell-based; details: Homo sapiens
Procedure, shortened: as §2

A2780 [6] = test: Potentiation of growth inhibition of A2780 by compound alone in experiment 1; assay type: functional, cell-based; details: Homo sapiens
Procedure, shortened: as §2

A2780 [7] = test: Potentiation factor at 50% growth inhibition (IC50 of compound to that of compound along with PARP inhibitor) in experiment 1; assay type: functional, Homo sapiens
Procedure, shortened: as §2

A2780 [8] = test: Potentiation factor at 50% growth inhibition (IC50 of compound to that of compound along with PARP inhibitor) in experiment 2; assay type: functional, Homo sapiens
Procedure, shortened: as §2

A2780 [9] = test: Potentiation of growth inhibition of A2780 cells by compound alone in experiment 2; assay type: functional, cell-based; details: Homo sapiens
Procedure, shortened: as §2

A2780 [10] = test: Potentiation of growth inhibition of A2780 cells by compound alone in experiment 1; assay type: functional, cell-based; details: Homo sapiens
Procedure, shortened: as §2

T1 sequence (P09874 whole entry): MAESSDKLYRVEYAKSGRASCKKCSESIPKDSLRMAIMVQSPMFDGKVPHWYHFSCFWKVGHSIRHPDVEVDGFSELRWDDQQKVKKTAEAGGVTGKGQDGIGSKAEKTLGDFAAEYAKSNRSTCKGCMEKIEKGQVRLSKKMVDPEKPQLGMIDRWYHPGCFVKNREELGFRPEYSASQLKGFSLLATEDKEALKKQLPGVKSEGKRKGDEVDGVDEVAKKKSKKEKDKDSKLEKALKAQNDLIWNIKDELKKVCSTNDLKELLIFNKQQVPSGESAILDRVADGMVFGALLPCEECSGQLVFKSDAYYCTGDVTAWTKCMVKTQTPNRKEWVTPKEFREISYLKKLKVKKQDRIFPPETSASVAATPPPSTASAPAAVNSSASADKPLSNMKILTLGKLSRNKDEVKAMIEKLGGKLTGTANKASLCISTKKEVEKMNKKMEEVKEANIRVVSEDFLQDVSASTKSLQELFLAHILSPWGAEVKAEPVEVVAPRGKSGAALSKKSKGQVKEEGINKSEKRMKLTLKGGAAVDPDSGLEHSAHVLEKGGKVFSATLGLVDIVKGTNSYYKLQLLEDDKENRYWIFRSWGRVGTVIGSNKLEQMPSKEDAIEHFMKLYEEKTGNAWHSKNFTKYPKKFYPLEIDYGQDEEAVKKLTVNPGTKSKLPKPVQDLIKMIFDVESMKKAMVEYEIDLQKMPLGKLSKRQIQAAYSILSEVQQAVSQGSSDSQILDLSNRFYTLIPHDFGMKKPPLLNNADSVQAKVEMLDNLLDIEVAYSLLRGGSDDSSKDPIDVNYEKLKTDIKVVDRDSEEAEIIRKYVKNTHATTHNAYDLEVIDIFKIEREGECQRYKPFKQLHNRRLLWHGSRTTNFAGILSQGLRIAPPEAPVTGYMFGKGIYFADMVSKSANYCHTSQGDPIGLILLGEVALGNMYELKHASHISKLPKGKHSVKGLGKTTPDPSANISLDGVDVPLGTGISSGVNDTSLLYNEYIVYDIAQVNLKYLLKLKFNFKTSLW

## Cc1nc2c(C(N)=O)cccc2[nH]1
[1]
  Ki: 99 nM

## CNC(=O)c1cccc2[nH]c(-c3ccc(O)cc3)nc12
[2]
  Ki: Not Active

## NC(=O)c1cccc2nc(-c3ccc(O)cc3)[nH]c12
[1]
  Ki: 6 nM

## COc1ccc(-c2nc3c(C(N)=O)cccc3n2C)cc1
[1]
  Ki: 32 nM

## COc1ccc(-c2nc3c(C(N)=O)cccc3[nH]2)cc1
[1]
  Ki: 6.8 nM

## NC(=O)c1cccc2nc(-c3ccc(Cl)cc3)[nH]c12
[1]
  Ki: 3 nM

## CNC(=O)c1cccc2[nH]c(-c3ccc(OC)cc3)nc12
[2]
  Ki: Not Active

## COc1cc(-c2nc3c(C(N)=O)cccc3[nH]2)cc(OC)c1OC
[1]
  Ki: 136 nM

## NC(=O)c1cccc2[nH]c(-c3cccc(Cl)c3)nc12
[1]
  Ki: 8.4 nM

## NC(=O)c1cccc2[nH]c(C(F)(F)F)nc12
[1]
  Ki: 350 nM

## NC(=O)c1cccc2[nH]c(-c3ccc(CO)cc3)nc12
[1]
  Ki: 1.6 nM

## NC(=O)c1cccc2[nH]c(-c3ccccc3CO)nc12
[1]
  Ki: 10.6 nM

## COc1ccc(-c2nc3c(C(N)=O)cccc3[nH]2)cc1OC
[1]
  Ki: 5.4 nM

## NC(=O)c1cccc2[nH]c(-c3ccccc3F)nc12
[1]
  Ki: 9 nM

## NC(=O)c1cccc2[nH]cnc12
[1]
  Ki: 95 nM

## CCOC(=O)c1ccc(-c2nc3c(C(N)=O)cccc3[nH]2)cc1
[1]
  Ki: 8.1 nM

## COc1cc(-c2nc3c(C(N)=O)cccc3[nH]2)ccc1O
[1]
  Ki: 13 nM

## C=CCOc1cc(-c2nc3c(C(N)=O)cccc3[nH]2)ccc1OC
[1]
  Ki: 9.4 nM

## NC(=O)c1cccc2nc(-c3ccc(N)cc3)[nH]c12
[1]
  Ki: 11 nM

## CN(C)c1ccc(-c2nc3c(C(N)=O)cccc3[nH]2)cc1
[1]
  Ki: 5.8 nM

## NC(=O)c1cccc2[nH]c(-c3ccccc3C(F)(F)F)nc12
[1]
  Ki: 190 nM

## NC(=O)c1cccc2[nH]c(-c3ccc(C(F)(F)F)cc3)nc12
[1]
  Ki: 1.2 nM

## NC(=O)c1cccc2[nH]c(-c3ccc(C(=O)O)cc3)nc12
[1]
  Ki: 290 nM

## NC(=O)c1cccc2[nH]c(-c3ccccc3Cl)nc12
[1]
  Ki: 9.4 nM

## NC(=O)c1cccc2[nH]c(-c3cccc(C(F)(F)F)c3)nc12
[1]
  Ki: 8 nM

## N#Cc1ccc(-c2nc3c(C(N)=O)cccc3[nH]2)cc1
[1]
  Ki: 4 nM

## NC(=O)c1cccc2[nH]c(-c3cccc(O)c3)nc12
[1]
  Ki: 6.3 nM

## O=C(O)c1cccc2[nH]c(-c3ccc(O)cc3)nc12
[1]
  Ki: 10000 nM

## NC(=O)c1cccc2[nH]c(-c3cccc(CO)c3)nc12
[1]
  Ki: 6.8 nM

## NC(=O)c1cccc2[nH]c(-c3ccc4c(c3)OCO4)nc12
[1]
  Ki: 5.9 nM

## COc1ccc(-c2nc3c(C(N)=O)cccc3[nH]2)cc1O
[1]
  Ki: 2 nM

## COc1ccc(-c2nc3c(C(N)=O)cccc3n2C(=O)OCc2ccccc2)cc1
[1]
  Ki: 530 nM

## NC(=O)c1cccc2[nH]c(-c3ccc([N+](=O)[O-])cc3)nc12
[3]
  Ki: 8 nM

## CC(C)[Si](OCc1ccc(-c2nc3c(C(N)=O)cccc3[nH]2)cc1)(C(C)C)C(C)C
[1]
  Ki: 85 nM

## COc1ccccc1-c1nc2c(C(N)=O)cccc2[nH]1
[1]
  Ki: 126 nM

## Cn1nnc2c(C(N)=O)ncn2c1=O [TEMOZOLOMIDE]
A2780 [4]
  IC50: 183000 nM
A2780 [5]
  IC50: 188000 nM
A2780 [6]
  IC50: 525000 nM
A2780 [7]
  PF50: 2.8
A2780 [8]
  PF50: 2
A2780 [9]
  IC50: 368000 nM

## CC[C@@]1(O)C(=O)OCc2c1cc1n(c2=O)Cc2cc3c(CN(C)C)c(O)ccc3nc2-1 [TOPOTECAN]
A2780 [4]
  IC50: 8700 nM
A2780 [10]
  IC50: 22600 nM
A2780 [5]
  IC50: 7800 nM
A2780 [7]
  PF50: 2.9
A2780 [8]
  PF50: 2.5
A2780 [9]
  IC50: 22000 nM
